Results: ChEMBL document CHEMBL5321232, “Synthesis and biological evaluation of dual MDM2/XIAP inhibitors based on the tetrahydroquinoline scaffold” (Eur J Med Chem, 2023)

Experiments:
[1] = Antiproliferative activity against human EU-1 cells assessed as inhibition of cell growth incubated for 44 hrs by WST assay; format: functional, cell-based; conditions: EU-1, 44 h
Summary of the method: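 Pediatric ALL-derived EU-1 cells grown in RPMI 1640 with 10% FBS, 2 mmol/L L-glutamine and penicillin/streptomycin at 37 °C, 5% CO2. Compounds given at graded concentrations for 44 h. WST (25 μg/well) then added for a further 4 h. OD read at 450 nm against a 620 nm reference, with cell-free wells for background.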

CWR22R [2] = test: Antiproliferative activity against human 22Rv1 cells assessed as inhibition of cell growth incubated for 72 hrs by MTS assay; format: functional, cell-based; conditions: 22Rv1, 72 h
Summary of the method: (§1)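 Cells seeded at 3,000–8,000 per well according to growth rate and incubated overnight. They were then exposed to compounds over 3 nM–100 μM for 72 h, four replicates per concentration. MTS added, 1.5 h in the dark at 37 °C, absorbance read at 490 nm. IC50 normalized to untreated cells and fitted by nonlinear regression.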

A-375 = test: Antiproliferative activity against human A-375 cells assessed as inhibition of cell growth incubated for 72 hrs by MTS assay; conditions: A-375, 72 h
MDA-MB-231 = test: Antiproliferative activity against human MDA-MB-231 cells assessed as inhibition of cell growth incubated for 72 hrs by MTS assay; format: functional, cell-based; conditions: MDA-MB-231, 72 h; summary of the method: as §1
CWR22R [3] = test: Inhibition of colony formation in human 22Rv1 cells assessed as reduction in number of clonogenic cells incubated for 14 days and subsequent media replacement with compound for every 3 days by crystal violet staining based microscopic analysis; format: functional, cell-based; conditions: dose 1-10 µM, time 14.0 day
Summary of the method: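 22Rv1 cells in log phase were seeded at 2,000 per well and incubated 72 h. They were then treated with 1, 5 or 10 μM for 14 days, with medium ± compound renewed every 3 days. Colonies were fixed in cold methanol, stained with 0.5% crystal violet and counted microscopically. Run in triplicate; area expressed relative to vehicle (100%) as mean ± SEM of three biological replicates.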

| Compound | IC50 [1] [nM] | IC50 (CWR22R [2]) [µM] | IC50 (A-375) [nM] | IC50 (MDA-MB-231) [nM] | inhibition (CWR22R [3]) |
| --- | --- | --- | --- | --- | --- |
| CN[C@@H](C)C(=O)N[C@H](C(=O)N1CCC[C@H]1C(=O)Nc1snnc1-c1ccccc1)C1CCCCC1 [GDC-0152] | 800 |  |  |  |  |
| CC(C)C(=O)c1ccc(C2Nc3ccc(S(=O)(=O)Nc4cccc(C(C)(C)C)c4)cc3C3OCCC23)cc1 (configuration not stated) | 6200 | 1.3 | 5100 | 2000 |  |
| Cc1ccc(NS(=O)(=O)c2ccc3c(c2)C2OCCC2C(C2CCN(C(=O)OC(C)(C)C)CC2)N3)cc1C (configuration not stated) | 1400 | > 10 | 700 | 1100 |  |
| CCc1cccc(NS(=O)(=O)c2ccc3c(c2)C2OCCC2C(c2ccc(C(=O)C(C)C)cc2)N3)c1 (configuration not stated) | 2100 | 1.1 | 3200 | 1500 |  |
| Cc1ccc(NS(=O)(=O)c2ccc3c(c2)C2OCCC2C(C2CCOCC2)N3)cc1C (configuration not stated) | 1600 | > 10 | 12100 | 3000 |  |
| CN(C)c1cccc(NS(=O)(=O)c2ccc3c(c2)C2OCCC2C(C2CCCCC2)N3)c1 (configuration not stated) | 4000 | > 10 | 1800 | 1100 |  |
| O=S(=O)(Nc1ccc(Cl)c(Cl)c1)c1ccc2c(c1)C1OCCC1C(C1CCCCC1)N2 (configuration not stated) | 1800 |  | > 10000 | > 10000 |  |
| CC(=O)Nc1ccc(C2Nc3ccc(S(=O)(=O)Nc4ccc(C)c(C)c4)cc3C3OCCC23)cc1 (configuration not stated) | 4500 | > 10 | 8100 | 5100 |  |
| CC(C)C(=O)c1ccc(C2Nc3ccc(S(=O)(=O)Nc4ccc5c(c4)OCO5)cc3C3OCCC23)cc1 (configuration not stated) | 5300 | 7.9 | 5900 | 3300 |  |
| CC(C)C(=O)c1ccc(C2Nc3ccc(S(=O)(=O)Nc4cccc(C(C)C)c4)cc3C3OCCC23)cc1 (configuration not stated) | 6500 | 2.1 | 2200 | 1100 |  |
| Cc1ccc(S(=O)(=O)Nc2ccc3c(c2)C2OCCC2C(c2ccc(C(=O)C(C)C)cc2)N3)cc1C (configuration not stated) | 600 | 4 | 2500 | 1300 |  |
| Cc1ccc(NS(=O)(=O)c2ccc3c(c2)C2OCCC2C(c2ccc4c(c2)CCO4)N3)cc1C (configuration not stated) | > 10000 | > 10 | 4600 | 3200 |  |
| O=S(=O)(Nc1ccc2c(c1)CCCC2)c1ccc2c(c1)C1OCCC1C(C1CCCCC1)N2 (configuration not stated) | 2300 | > 10 | > 10000 | 2200 |  |
| CC(=O)c1cccc(NS(=O)(=O)c2ccc3c(c2)C2OCCC2C(c2ccc4c(c2)CCO4)N3)c1 (configuration not stated) | 7200 | 6.3 | 1300 | 1100 |  |
| CC1CCC(NS(=O)(=O)c2ccc3c(c2)C2OCCC2C(C2CCCCC2)N3)CC1 (configuration not stated) | 1900 | > 10 | 7500 | 2400 |  |
| O=S(=O)(Nc1ccccc1)c1ccc2c(c1)C1OCCC1C(C1CCCCC1)N2 (configuration not stated) | 2600 |  | > 10000 | > 10000 |  |
| O=S(=O)(Nc1ccc(Br)c(Br)c1)c1ccc2c(c1)C1OCCC1C(C1CCCCC1)N2 (configuration not stated) | 5100 |  | > 10000 | > 10000 |  |

| Compound | IC50 [1] [nM] | IC50 (CWR22R [2]) [µM] | IC50 (A-375) [nM] | IC50 (MDA-MB-231) [nM] | inhibition (CWR22R [3]) |
| --- | --- | --- | --- | --- | --- |
| Cc1ccc(NS(=O)(=O)c2ccc3c(c2)C2OCCC2C(c2c[nH]c4ccccc24)N3)cc1C (configuration not stated) | 9200 |  | > 10000 | > 10000 |  |
| CC(=O)c1cccc(NS(=O)(=O)c2ccc3c(c2)C2OCCC2C(c2cccc(C(C)=O)c2)N3)c1 (configuration not stated) | 1000 | > 10 | 2500 | 2200 |  |
| CC(=O)c1cccc(NS(=O)(=O)c2ccc3c(c2)C2OCCC2C(C2CCCCC2)N3)c1 (configuration not stated) | 1500 | > 10 | 1100 | 1000 |  |
| CC(=O)c1cccc(NS(=O)(=O)c2ccc3c(c2)C2OCCC2C(c2ccc(C(C)C)cc2)N3)c1 (configuration not stated) | 600 | > 10 | 1900 | 600 |  |
| CC(C)[C@@H](CS(=O)(=O)C(C)C)N1C(=O)[C@@](C)(CC(=O)O)C[C@H](c2cccc(Cl)c2)[C@H]1c1ccc(Cl)cc1 [NAVTEMADLIN] | 900 | 0.3 | 600 | > 10000 |  |
| Cc1ccc(NS(=O)(=O)c2ccc3c(c2)C2OCCC2C(C2CCCCC2)N3)cc1C (configuration not stated) | 800 | > 10 | 9800 | 5700 |  |
| CC(C)C(=O)c1ccc(C2Nc3ccc(S(=O)(=O)Nc4ccc5c(c4)COC5=O)cc3C3OCCC23)cc1 (configuration not stated) | 3800 |  | > 10000 | 3800 |  |
| Cc1ccc(NS(=O)(=O)c2ccc3c(c2)C2OCCC2C(c2ccc(C(=O)C(C)C)cc2)N3)cc1C (configuration not stated) | 500 | 5.3 | 2200 | 2200 | Dose-Dependent Effect |
| CC(=O)c1ccc(NS(=O)(=O)c2ccc3c(c2)C2OCCC2C(c2ccc(C(=O)C(C)C)cc2)N3)cc1 (configuration not stated) | 1500 | 3.3 | 2000 | 2100 |  |
| CCC(=O)c1cccc(NS(=O)(=O)c2ccc3c(c2)C2OCCC2C(c2ccc(C(=O)C(C)C)cc2)N3)c1 (configuration not stated) | 1500 | 3.5 | 1300 | 1900 |  |
| CC(=O)c1cccc(NS(=O)(=O)c2ccc3c(c2)C2OCCC2C(c2ccccc2)N3)c1 (configuration not stated) | 1300 | > 10 | 900 | 900 |  |
| CC(C)C(=O)c1ccc(C2Nc3ccc(S(=O)(=O)Nc4cccc(N(C)C)c4)cc3C3OCCC23)cc1 (configuration not stated) | 7500 | 0.7 | 900 | 1600 |  |
| Cc1cc(NS(=O)(=O)c2ccc3c(c2)C2OCCC2C(C2CCCCC2)N3)ccc1C(F)(F)F (configuration not stated) | 3300 |  | > 10000 | > 10000 |  |
| CC(=O)N1CCC(C2Nc3ccc(S(=O)(=O)Nc4ccc(C)c(C)c4)cc3C3OCCC32)CC1 (configuration not stated) | > 10000 |  | > 10000 | > 10000 |  |
| O=S(=O)(Nc1ccc(C(F)(F)F)c(C(F)(F)F)c1)c1ccc2c(c1)C1OCCC1C(C1CCCCC1)N2 (configuration not stated) | > 10000 |  | > 10000 | > 10000 |  |
| CC(=O)c1cccc(S(=O)(=O)Nc2ccc3c(c2)C2OCCC2C(c2ccc(C(=O)C(C)C)cc2)N3)c1 (configuration not stated) | 700 | 7.7 | 4700 | 2000 |  |
